Test results as given in ChEMBL document CHEMBL5131498, “Synthesis and biological evaluation of orally active prodrugs and analogs of para-aminosalicylic acid (PAS)” (Eur J Med Chem, 2022).
≈ marks a conversion by molar mass, not a printed value.

Tests used:
[1] = AUC in CD-1 mouse at 10 mg/kg, po administered as single dose and measured up to 5 hrs by LC-MS/MS analysis; format: ADME, organism-based; design: dose 10 mg/kg, time < 5 hrs, route po; settings: in vivo
In short: (§1)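 Snapshot PK: single oral gavage at 10 mg/kg in 5% dimethylacetamide:60% PEG 300:35% (5% dextrose in water) solution to female CD-1 mice (n = 2). Tail-vein blood (K2EDTA) at 0.5, 1, 3, 5 h; plasma protein-precipitated in MeCN with internal standard, prodrug and released PAS quantified by LC-MS/MS; AUC by non-compartmental analysis.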

[2] = tested on: Mycobacterium tuberculosis; test: Antimycobacterial activity against Mycobacterium tuberculosis H37Rv assessed as inhibition of bacterial growth measured after 10 days by microbroth dilution method; format: functional; settings: 240 h, time 10 day
[3] = Ratio of compound AUC to para-aminosalicylic acid AUC in CD-1 mouse; format: ADME; settings: in vivo
[4] = Metabolic stability in human plasma assessed as parent compound remaining at 1 ug/ml measured after 2 hrs by LC-MS/MS analysis; format: ADME, cell-free; settings: at 1 µg/mL, read-out: Stability
In short: (§2)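 Compound at 1 μg/mL final (from 20 μg/mL DMSO stock; 5% DMSO) incubated in K2EDTA plasma (female CD-1 mouse or human) at 37 °C with shaking. Aliquots quenched in 1:1 MeCN/MeOH with verapamil; parent and released PAS measured by high-resolution LC-MS/MS; percent parent remaining versus initial concentration at 120 min.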

[5] = Metabolic stability in CD-1 mouse plasma assessed as parent compound remaining at 1 ug/ml measured after 2 hrs by LC-MS/MS analysis; format: ADME, cell-free; settings: at 1 µg/mL, read-out: Stability; in short: as §2
[6] = AUC in CD-1 mouse at 25 mg/kg, po administered as single dose and measured up to 24 hrs by LC-MS/MS analysis; format: ADME, organism-based; design: dose 25 mg/kg, time < 24 hrs, route po; settings: in vivo
In short: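 Female CD-1 mice (n = 3) given a single oral gavage dose of 25 mg/kg as a 0.5% CMC/0.5% Tween 80 suspension. Tail-vein blood was drawn at 0.5, 1, 3, 5, 7 and 24 h into K2EDTA and plasma stored at −80 °C. Only PAS was quantified, by LC-MS/MS after MeCN precipitation.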

[7] = AUC in CD-1 mouse plasma assessed as para-aminosalicylic acid AUC at 25 mg/kg, po administered as single dose and measured up to 5 hrs by LC-MS/MS analysis; format: ADME, organism-based; design: dose 25 mg/kg, time < 5 hrs, route po; settings: in vivo
In short: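 Female CD-1 mice (n = 2) dosed once by oral gavage at 25 mg/kg in 5% dimethylacetamide:60% PEG 300:35% (5% dextrose in water). Lateral tail-vein blood into K2EDTA at 0.5, 1, 3, 5 h; plasma analysed by LC-MS/MS after MeCN precipitation with internal standard; AUC over 5 h by non-compartmental fit.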

[8] = AUC in CD-1 mouse plasma assessed as para-aminosalicylic acid AUC at 10 mg/kg, po administered as single dose and measured up to 5 hrs by HPLC-MS/MS analysis; format: ADME, organism-based; design: time < 5 hrs, dose 10 mg/kg, route po; settings: in vivo; in short: as §1
[9] = AUC in CD-1 mouse plasma assessed as para-aminosalicylic acid AUC at 25 mg/kg, po administered as single dose and measured up to 24 hrs by LC-MS/MS analysis; format: ADME, organism-based; design: dose 25 mg/kg, time < 24 hrs, route po; settings: in vivo
[10] = tested on: Mycobacterium tuberculosis; test: Antimycobacterial activity against drug susceptible Mycobacterium tuberculosis H37Rv assessed as inhibition of bacterial growth measured after 2 weeks by microbroth dilution method; format: functional; settings: 336 h
In short: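 Diluted 1000-fold into 96-well plates with 2-fold serial compound dilutions and incubated at 37 °C for 2 weeks. Growth scored by mirror at 1 and 2 weeks. MIC is the lowest concentration completely inhibiting growth; tested in duplicate. DMSO, isoniazid and linezolid served as controls.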

Compound	MIC90 [2] [µM]	Ratio AUC [3]	remaining at 2 h, 1 ug/ml [4] [%]	remaining at 2 h, 1 ug/ml [5] [%]	further results
CC(C)OC(=O)c1ccc(N)cc1O	> 128	0.6	93	94	AUC at 5 h [1]: 0.23 µg·h/mL
CCOC(=O)c1ccc(N)cc1O	2 (≈ 0.362 µg/mL)	0.1	94	92	AUC at 5 h [1]: 0.044 µg·h/mL
Cl.Nc1ccc(C(=O)O)c(O)c1F	32	1.9	–	–	AUC [6]: 4 µg·h/mL
CNc1ccc(C(=O)O)c(O)c1	> 128	59	–	–	AUC [6]: 130 µg·h/mL
Cc1oc(=O)oc1COC(=O)c1ccc(N)cc1O	–	–	0	0	AUC [7]: 0.25 µg·h/mL
CC(C)OC(=O)OC(C)OC(=O)c1ccc(N)cc1O (centres undefined)	–	–	24	0	AUC [8]: 0.19 µg·h/mL
Cl.Nc1cc(O)c(C(=O)O)c(F)c1	64	1.2	–	–	AUC [6]: 2.4 µg·h/mL
CC(OC(=O)c1ccc(N)cc1O)OC(=O)C(C)(C)C (centres undefined)	–	–	0	0	AUC [7]: 0.19 µg·h/mL
Nc1ccc(C(=O)O)c(O)c1 [AMINOSALICYLIC ACID]	0.5 (≈ 0.0766 µg/mL)	1	–	–	AUC [8]: 0.38 µg·h/mL; AUC [9]: 3.4 µg·h/mL; MIC90 [10]: 0.2 µM (≈ 0.0306 µg/mL)
[N-]=[N+]=Nc1ccc(C(=O)O)c(O)c1	128 (≈ 22.9 µg/mL)	430	–	–	AUC [6]: 900 µg·h/mL
CNc1ccc(C(=O)OC)c(O)c1	–	–	96	90	AUC at 5 h [1]: 0.078 µg·h/mL
CCOC(=O)c1cc(F)c(N)cc1O	> 128	0.02	–	–	–
Nc1cc(O)c(C(=O)O)cc1F	8 (≈ 1.37 µg/mL)	4.9	–	–	AUC [6]: 10 µg·h/mL; MIC90 [10]: 6.3 µM (≈ 1.08 µg/mL)
CC(C)(C)C(=O)OCOC(=O)c1ccc(N)cc1O	–	–	15	0	AUC [8]: 0.46 µg·h/mL; AUC [9]: 0.3 µg·h/mL
COC(=O)c1ccc(N)cc1O	64 (≈ 10.7 µg/mL)	0.2	94	84	AUC at 5 h [1]: 1.7 µg·h/mL; AUC [8]: 0.053 µg·h/mL
CC(C)OC(=O)OCOC(=O)c1ccc(N)cc1O	–	–	0	0	AUC [8]: 0.019 µg·h/mL
CC(=O)NC[C@H]1CN(c2ccc(N3CCOCC3)c(F)c2)C(=O)O1 [LINEZOLID]	–	–	–	–	MIC90 [10]: 0.7 µM (≈ 0.236 µg/mL)
